Assay outcomes deposited in PubChem BioAssay by several laboratories.
Most compounds without a hit are left out; they make up all but 3.4% or so of the library.
TAAR1 ag = human TAAR1 agonists, primary screen, Fluo-8 calcium fluorescence, CHO RD-HGA16 cells; Trace amine-associated receptor 1 (Homo sapiens), Q96RJ0; vehicle wells 0%, saturating PEA agonist 100%; activation, % at 3 µM; 360,000 compounds, 0.99% hits;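 active = activation above the mean activation of all test compounds in the run plus 3 SD, cut at about 38% in these data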
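Test system: RD-HGA16 (CHO) cells co-expressing Gα16 and hTAAR1 | Doses: Single dose, 3 µM | Schedule: 17-24 h seeding, 75 min 37 °C dye, 30 min RT | Evaluation: % activation from peak over basal fluorescence ratio, DMSO-to-PEA scaled | Technique: Kinetic Fluo-8 calcium fluorescence | Benchmarks: Low control DMSO, high control PEA (EC100)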
TRPML3 agonist = human TRPML3 channel agonists, primary screen, cell-based, HEK293 TRPML3-YFP, Fluo-8 calcium fluorescence, 3 µM. Mucolipin-3 (Homo sapiens), Q8TDD5. 100% = the carbachol control signal. activation, % at 3 µM. 220,000 compounds, 0.29% hits. AID 1448, 2008;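 active = activation above its plate's cutoff, the mean activation of the plate's test wells plus 3 SD, cut at about 12% in these data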;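 note: 0% = DMSO only wells and 100% = carbachol wells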
Target sequence (Q8TDD5 whole entry, looked up): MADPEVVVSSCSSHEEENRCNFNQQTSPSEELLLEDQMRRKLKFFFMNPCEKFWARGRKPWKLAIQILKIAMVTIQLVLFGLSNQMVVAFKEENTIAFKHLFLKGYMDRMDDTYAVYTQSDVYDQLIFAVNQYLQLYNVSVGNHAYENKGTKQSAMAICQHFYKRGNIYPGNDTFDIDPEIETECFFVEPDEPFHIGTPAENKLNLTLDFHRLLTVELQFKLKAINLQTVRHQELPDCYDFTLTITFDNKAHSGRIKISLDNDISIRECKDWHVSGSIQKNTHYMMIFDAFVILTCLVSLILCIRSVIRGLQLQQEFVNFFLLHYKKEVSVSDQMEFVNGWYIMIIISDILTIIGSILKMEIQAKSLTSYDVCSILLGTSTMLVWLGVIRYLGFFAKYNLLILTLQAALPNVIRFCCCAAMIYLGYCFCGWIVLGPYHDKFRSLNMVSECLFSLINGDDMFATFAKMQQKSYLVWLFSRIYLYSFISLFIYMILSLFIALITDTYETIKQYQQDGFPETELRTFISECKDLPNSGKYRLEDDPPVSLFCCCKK
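system = HEK293 cells stably carrying human TRPML3-YFP | doses = one concentration, 3 µM nominal, 0.3% DMSO | timing = dye loading 1 h 37 °C then 30 min ambient, 125 s read | detection = Fluo-8 calcium dye fluorescence, ex 470-495, em 515-575 nm | benchmarks = high control carbachol 87 µM, low control DMSO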
GPR7 antagonist = GPR7 receptor antagonists, primary screen, cell-based, fluorescence, single concentration; GPR7-expressing cells, fluorescence antagonist assay; AID 1861, 2009; inhibition, % at 4.4 µM; 290,000 compounds, 1.1% hits; Neuropeptides B/W receptor type 1 (Homo sapiens), P48145; in the data active = inhibition above about 16%, passing the limit was not always enough;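 note: cells stimulated with the agonist NPW; 0% = agonist with vehicle and 100% = vehicle without agonist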
TRPN1 ag = zebrafish TRPN1 channel agonists, primary screen, cell-based, HEK293, calcium fluorescence; transient receptor potential cation channel N1 (TRPN1/NompC), Danio rerio; HEK293 zebrafish TRPN1-YFP, Fluo-8 calcium fluorescence; 100% = response to 87 µM carbachol; activation, % at 3 µM; 220,000 compounds, 0.18% hits;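 active = activation above its plate's cutoff, the mean activation of test wells on that plate plus 3 SD, cut at about 19% in these data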;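 note: 0% = DMSO alone and 100% = 87 µM carbachol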
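Material: zebrafish TRPN1-YFP in HEK293 cells. Doses: one dose of 3 µM, 0.3% DMSO. Incubation: dye 1 h 37 °C plus 30 min RT. Measured by: intracellular calcium fluorescence with Fluo-8.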
TAAR1 antagonist = human TAAR1 antagonists, primary screen, Fluo-8 calcium fluorescence, CHO RD-HGA16 cells; antagonist; inhibition, % at 3 µM; 360,000 compounds, 1.5% hits;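 active = inhibition above a per-plate cutoff, the mean inhibition of test compounds on that plate plus 3 SD, cut at about 49% in these data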;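 note: 0% = DMSO plus EC80 beta-PEA response and 100% = DMSO alone without agonist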
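Test system: hTAAR1-expressing CHO RD-HGA16 cells, Gα16-coupled; Probe or stimulus: EC80 β-phenethylamine stimulus; Compound dosing: single nominal final test compound concentration of 3 µM; Timing: 140 s kinetic read after compound, 140 s after agonist; Signal: Fluo-8 calcium-sensitive fluorescence; Measure: % inhibition of agonist calcium response; Controls: DMSO and EC80 PEA controls.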
LANA-H2A inh = blockers of LANA interaction with H2A/H2B – biochemical, FP readout, HTS, primary screen | Protein LANA1 (Human herpesvirus 8 type P (isolate GK18)), Q9QR71 | cell-free LANA-H2A/H2B peptide, fluorescence polarization | inhibition, % (concentration not given with the values) | 320,000 compounds, 0.6% hits | AID 2629, 2010; in the data active = inhibition mostly above about 10%, no sharp cut-off; inactive = mostly below about 6.7%
* = called active by the depositor; . = not tested or not shown; + = active, no number.

SMILES | TAAR1 ag | TRPML3 agonist | GPR7 antagonist | TRPN1 ag | TAAR1 antagonist | LANA-H2A inh
CCOC(=O)c1c(NC(=O)COC(=O)c2nc(Cl)ccc2Cl)sc(C(=O)N(C)C)c1C | 12 | . | . | . | 51* | -1
CCCc1nc2c(C)cc(Br)cn2c1Cc1ccccc1OC | 2 | . | . | . | -16 | .
O=C(CC1NCCc2ccccc21)Nc1ccc(Oc2ccccc2)cc1 (stereo not given) | 42* | 1 | 21* | 4 | -2 | -5
N=C1/C(=C\c2coc3ccc(O)cc3c2=O)C(=O)N=C2SC=CN12 | 48* | 18* | -3 | 84* | 41 | -1
O=C1NC[C@H](CCCCN2CCN(CC3CCCCC3)C(=O)C2=O)N(CC2CCCCC2)C1=O | -1 | . | . | . | 9 | .
COC(=O)[C@]1(C)N[C@H](CN(C)C(=O)Nc2ccc(Cl)cc2)[C@@H]2C(=O)N(Cc3ccccc3)C(=O)[C@@H]21 | 0 | . | . | . | 1 | +
Oc1cccc2ccc(/C=C/c3cccs3)nc12 | 4 | 0 | -10 | 1 | 18 | 13*
O=C(O)c1ccc(N/N=C/c2cc(Br)cs2)cc1 | 38* | . | 8 | . | 7 | -1
O=C1CN(C(=O)c2ccccc2Br)C(c2ccc(F)cc2)c2cc(F)ccc2N1 (stereo not given) | 41* | . | -3 | . | 8 | 1
C=CCN1CC(COc2ccc(OC)cc2)OCCS1(=O)=O (stereo not given) | 1 | . | . | . | -8 | .
CC(=O)N1C(=O)C(=C2C=C(C)OC(C)=C2)c2ccccc21 | 0 | 0 | 2 | 26* | -4 | -14
COc1ccc(-c2nn(CCC#N)cc2C(=O)Nc2cccc(C(=O)O)c2)cc1[N+](=O)[O-] | 10 | . | -14 | . | -22 | 15*
CCN(CC)C(=O)CSc1nc2c(sc(=S)n2Cc2ccco2)c(=O)n1-c1ccccc1 | 10 | -2 | 24 | -3 | -7 | 2
CCOC(=O)C(NC(=O)CC)(Nc1ccccc1)C(F)(F)F (stereo not given) | 2 | 1 | -5 | 0 | -35 | -2
Cc1cccc(Oc2ccccc2NC(=O)C2=COCCO2)c1 | -4 | . | . | . | -4 | +
COc1ccc(OC)c(NC(=O)Nc2nnc([C@@H]3O[C@H](CO)[C@@H](O)[C@H]3O)s2)c1 | 1 | . | . | . | -18 | .
Cc1ccsc1C(=O)N1CCC1(C)C(=O)NS(=O)(=O)c1ccc(C#N)cc1 (stereo not given) | 1 | . | . | . | -16 | .
CCOC(=O)c1ccccc1NC(=O)COC(=O)CC1CCCCC1 | 3 | . | -27 | . | 27 | -4
CN1CCN(c2ccc(NC(=O)c3ccc(Oc4ccccc4)cc3)cc2)CC1 | 38* | . | -3 | . | 5 | 0
COc1ccc(/C=C2\N=C(C)N(c3ccc4ccccc4c3)C2=O)cc1OC | 3 | 1 | -13 | 2 | 66* | 0
COc1cc(OC)cc(-c2noc(-c3csc([C@@H]4O[C@H](CO)[C@H](O)[C@H](O)[C@H]4O)n3)n2)c1 | 0 | . | . | . | 12 | .
CCN(C[C@H]1N[C@@](Cc2ccccc2)(C(=O)OC)[C@H]2C(=O)N(Cc3ccccc3)C(=O)[C@@H]12)S(=O)(=O)c1ccc(C(F)(F)F)cc1 | 0 | . | . | . | -3 | .
O=C(N/N=C/c1ccc(Cl)cc1)c1ccc2nc[nH]c2c1 | 18 | . | . | . | 53* | .
Cc1ccc(NC(=O)C(C)OC(=O)COc2cccc(C(F)(F)F)c2)cc1S(=O)(=O)N1CCOCC1 (stereo not given) | 13 | . | . | . | 15 | .
CCOC(=O)c1nn(-c2ccccc2)c(-c2ccccc2)c1C(=O)c1ccccc1 | 4 | 1 | -4 | 0 | 24 | 5
SMILES | TAAR1 ag | TRPML3 agonist | GPR7 antagonist | TRPN1 ag | TAAR1 antagonist | LANA-H2A inh
O=C(Nc1ccccc1C(=O)N1CCCC1)c1ccc(Cl)cc1Cl | 4 | . | -5 | . | -10 | 18*
CC(C)[C@@H](CO)NS(=O)(=O)c1ccc(Br)cc1F | 0 | . | . | . | 7 | .
CCOc1ccccc1CN1CCNC(=O)C1CC(=O)NCCc1ccccn1 (stereo not given) | 18 | . | 3 | . | -23 | 99*
COc1ccc(-c2nc3c(C)cc(Br)cn3c2Cc2ccccc2C(F)(F)F)cc1OC | 1 | . | . | . | -27 | .
O=C(CN1C(=O)CSc2ccc(S(=O)(=O)N3CCCCC3)cc21)NCc1ccccc1 | -3 | . | 5 | . | -31 | 56*
O=C(Nc1cccc(S(=O)(=O)N2CCCC2)c1)c1ccco1 | 26 | . | . | . | -23 | 1
COC(=O)c1cc2c(c3c4cc(F)ccc4n(S(=O)(=O)c4cccc(C)c4)c13)C(=O)N(Cc1ccccc1OC)C2 | 0 | . | . | . | -4 | .
CCOc1ccccc1N1CCN(C(=O)c2c(-c3c(F)cccc3Cl)noc2C)CC1 | 8 | . | -17 | . | 42 | 7
CC(=O)N1CCN(c2ccc(NCc3ccc(-c4ccc(Br)cc4)o3)cc2)CC1 | 11 | . | . | . | 58* | -5
C[C@H](CO)N1C[C@H](C)[C@@H](CN(C)C(=O)Nc2ccc3c(c2)OCO3)OCc2cn(nn2)CCCC1=O | 0 | . | . | . | 5 | .
O=C(Cc1ccccc1)Nc1ccccc1N1CCN(c2ccccc2)CC1 | 5 | -1 | 0 | -1 | 16 | 2
CCCCCCCCN1C(=O)N(Cc2ccc(OC)cc2)S(=O)(=O)c2ccc(F)cc21 | 2 | . | . | . | 6 | .
O=S(=O)(c1cccc(-c2cn3ccccc3n2)c1)N1CCCCC1 | 0 | . | -4 | . | -7 | 18*
COCOCCn1cc(CN2CCS(=O)(=O)N(Cc3ccc(-c4ccc(Cl)c(Cl)c4)cc3)C(C)C2=O)nn1 (stereo not given) | 17 | . | . | . | 59* | .
CC(C)N(Cc1nc(-c2ccccc2)no1)S(=O)(=O)c1ccccc1 | -1 | 25* | -11 | -1 | 10 | 4
O=C1N[C@@H](c2ccccc2)COC(=O)[C@@H](Cc2ccc(F)cc2)CC/C=C/C[C@@H]1CC(=O)N(CCO)Cc1ccccc1 | 15 | . | . | . | 37 | .
O=C(Cc1ccc(Cl)cc1)N1CCN(c2ccccc2)CC1 | 3 | . | 20 | . | 2 | 1
O=C(CN1C(=O)NC2(CCCCCC2)C1=O)Nc1ccc2c(c1)CCC2 | 15 | 0 | 70* | 0 | -8 | -3
